Experimental data pooled from the literature.
Cell line: MOLM-13
Read-out: cell growth or viability

| Structure (SMILES) | test | conditions | endpoint | value |
| --- | --- | --- | --- | --- |
| COc1ccc2/c(=N/c3ccccc3NC(=O)[C@@H](N)C(C)(C)C)cc(-c3ccc4c(c3)OCCO4)oc2c1 | CCK-8 | 1 µM | inhibition | 2.86% |
| c1cc(-c2cc3ncc(OCC4CCNCC4)nc3cc2-c2cccc(N3CCCCC3)c2)cc(N2CCCCC2)c1 | XTT | 7 days | EC50 | 1.4 µM |
| CS(=O)(=O)NCCC(=O)Nc1ccccc1/N=c1\cc(-c2ccc3nc(N)oc3c2)oc2ccccc12 | CCK-8 | 1 µM | inhibition | 8.5% |
| c1ccc(Oc2ccc(Nc3ccc4ncc(OCC5CCNCC5)nc4c3)cc2)cc1 | XTT | 7 days | EC50 | 1.4 µM |
| CCNc1nc2ccc(-c3c/c(=N\c4ccccc4NC(=O)CCN)c4ccccc4o3)cc2o1 | CCK-8 | 1 µM | inhibition | 12.2% |
| Cc1cc2c(C(N)=O)cccc2n1-c1nc2c(c(NCc3ccccc3)n1)CCCN2 |  | 72 h | IC50 | 0.8 µM |
| C[C@H](N)C(=O)Nc1ccccc1/N=c1\cc(-c2ccc3c(c2)OCCO3)oc2c(N)cccc12 | CCK-8 | 1 µM | inhibition | 3.7% |
| Cc1n[nH]c2ccc3nc(-c4ccc(C(=O)NCCN(C)C)cc4F)c4c(c3c12)CCCCC4 |  | 72 h | GI50 | 0.15 µM |
| Fc1ccc(Oc2ccc(Nc3ccc4ncc(OCC5CCNCC5)nc4c3)cc2)cc1 | XTT | 7 days | EC50 | 1.6 µM |
| CN(C)CCNC(=O)c1ccc(-c2nc3ccc4[nH]ncc4c3c3c2CCCCC3)cc1 |  | 72 h | GI50 | 0.084 µM |
| CONC(=O)c1cccc2c1cc(C)n2-c1nc2c(c(NCc3ccccc3)n1)CCCN2 |  | 72 h | IC50 | 1.4 µM |
| CN(C)CCNC(=O)c1ccc(-c2nc3ccc4[nH]ncc4c3c3c2CCCC3)c(F)c1 |  | 72 h | GI50 | 0.262 µM |
| CC(C)(C)[C@H](N)C(=O)Nc1ccccc1/N=c1\cc(-c2ccc3c(c2)OCCO3)oc2cc(F)ccc12 | CCK-8 | 1 µM | inhibition | 6.65% |
| c1cc(N2CCCC2)ccc1-c1cc2ncc(OCC3CCNCC3)nc2cc1-c1ccc(N2CCCC2)cc1 | XTT | 7 days | EC50 | 1.7 µM |
| Cc1n[nH]c2ccc3nc(-c4ccc(C(=O)NCCN(C)C)cc4)c4c(c3c12)CCCCC4 |  | 72 h | GI50 | 0.187 µM |
